Bioassay records (PubChem BioAssay)
GRIN3A LBD mod: binders of NR3A ligand-binding domain, primary screen, biophysical, differential scanning fluorimetry, uHTS; Glutamate receptor ionotropic, NMDA 3A (GRIN3A) ligand-binding domain; NR3A LBD differential scanning fluorimetry, Tm shift; 0% = protein alone, 100% = glycine-bound protein; Tm shift relative to glycine control, % at 25 µM; 340,000 tested, 2.5% active; AID 1259313, 2017;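 active = melting temperature shift of at least 10% of the positive control shift, at one fixed dose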
procasp3 activ: activators of human procaspase-3 D3A mutant, primary screen, biochemical, absorbance, PC-3 D3A mutant, single concentration; Caspase-3 (Homo sapiens), P42574; recombinant procaspase-3 D3A, Ac-DEVD-pNA absorbance 405 nm; activation, % at 8.5 µM; 330,000 tested, 0.11% active;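 active = activation above the mean of all tested compounds plus 3 SD, cut at about 21% in these data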
Target sequence (P42574 whole entry D9A/D28A/D175A): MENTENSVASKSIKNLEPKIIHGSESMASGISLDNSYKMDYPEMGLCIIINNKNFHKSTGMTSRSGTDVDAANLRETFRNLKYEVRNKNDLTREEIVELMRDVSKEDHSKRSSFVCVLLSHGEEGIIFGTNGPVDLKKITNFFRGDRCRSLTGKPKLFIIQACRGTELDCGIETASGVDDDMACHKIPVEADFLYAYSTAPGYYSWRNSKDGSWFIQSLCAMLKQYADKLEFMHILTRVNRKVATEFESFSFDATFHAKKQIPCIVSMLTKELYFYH
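Evaluation: percent activation relative to control range; Material: Procaspase-3 D3A mutant, all three cleavage aspartates alanine; Compound: single dose, 8.5 µM nominal compound, 0.8% DMSO; Replication: one well per compound; Signal: absorbance at 405 nm, 0 and 120 min; Schedule: 1 h preincubation plus 2 h reaction at 25 °C.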
MPTP inh: mitochondrial permeability transition pore inhibitors, primary screen, biochemical, isolated mouse mitochondria, absorbance; Ca2+ swelling absorbance, 30 min; inhibition, % at 10 µM; 360,000 tested, 1.4% active;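 active = inhibition of 50% or more, scaled per plate between neutral and stimulator controls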
procasp7 counter: procaspase-7 activators, primary screen, counter-screen for procaspase-3 activator project, biochemical, absorbance, HTS, human | Caspase-7 (Homo sapiens), P55210 | AID 463210, 2010 | recombinant procaspase-7, Ac-DEVD-pNA absorbance 405 nm; D23A/D198A/D206A triple mutant, cannot self-cleave; scale: DMSO 0, 5 µM enzyme 100 | activation, % at 8.5 µM | 330,000 tested, 0.093% active;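 active = percent activation above the screen-wide mean plus 3 SD, cut at about 25% in these data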
Target sequence (P55210 whole entry D23A/D198A/D206A): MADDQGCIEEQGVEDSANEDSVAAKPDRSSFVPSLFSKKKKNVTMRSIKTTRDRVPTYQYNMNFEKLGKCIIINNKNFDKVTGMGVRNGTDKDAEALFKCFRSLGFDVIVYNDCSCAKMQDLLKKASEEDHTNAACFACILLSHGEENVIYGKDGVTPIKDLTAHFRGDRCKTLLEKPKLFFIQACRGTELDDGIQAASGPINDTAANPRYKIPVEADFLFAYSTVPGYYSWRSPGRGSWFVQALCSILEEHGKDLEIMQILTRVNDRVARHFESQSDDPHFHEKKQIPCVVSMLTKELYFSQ
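Assay system: Uncleavable procaspase-7 mutant enzyme; Input: 2 µM procaspase-7 mutant as dispensed; Also added: DEVD-pNA substrate; Medium: Zinc-free HEPES pH 7.4 with 300 mM NaCl, 0.01% Triton X-100; Timing: 1 h compound preincubation, 2 h substrate cleavage, 25 °C; Measured by: Epi-absorbance of released pNA at 405 nm, two timepoints.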
aDG glyco act: activators of alpha-DG glycosylation, primary screen, uHTS, Pro5-aDG cells, AlphaScreen; alpha-DG glycosylation AlphaScreen (IIH6); 0% Pro5, 100% B10-LARGE cell signal; AID 624168, 2012; activation, % at 10 µM; 360,000 tested, 0.22% active;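 active = activation of at least 8% versus controls, or a plate z-score of at least 8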;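 note: Pro5 are CHO cells carrying HIG-tagged alpha-DG that lacks glycosylation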
MPTP counter: fluorescence retest of MPTP screen hits in isolated mitochondria, single concentration | shares compounds with MPTP inh | membrane potential, Rhodamine 123 fluorescence | inhibition, % at 10 µM | 5,000 tested, 78% active | AID 624504, 2012; in the data active = inhibition above about 22%
MPTP abs DR: mitochondrial permeability transition pore inhibitors, dose response, biochemical, absorbance, uHTS hits; shares compounds with MPTP inh; isolated mitochondria swelling; IC50, µM; 780 tested, 58% active; in the data active = IC50 below about 20 µM
MPTP cs DR: fluorescent counter-screen in isolated mitochondria, dose response, counter-screen for MPTP inhibitor project, biochemical, fluorescence, uHTS hits. shares compounds with MPTP inh. isolated mitochondria counterscreen, fluorescence read-out. IC50, µM. 780 tested, 49% active; in the data active = IC50 below about 80 µM
Hits are given with their value; i = inactive; nt = not tested or not shown. Compounds with a hit are over-represented: about 3.7% of the library has one in this group of screens.

SMILES | GRIN3A LBD mod | procasp3 activ | MPTP inh | procasp7 counter | aDG glyco act | MPTP counter | others
CC[C@H](C)[C@@H](C(=O)NCCCCCCCCCCC(=O)N1CCN(C(=O)OC(C)(C)C)CC1)n1cc(CCCCN=C(NC(=O)OC(C)(C)C)NC(=O)OC(C)(C)C)nn1 | nt | i | nt | i | nt | nt
O=C(Nc1ccc(F)cc1)c1ccccc1F | i | i | i | i | i | nt
COc1ccccc1CNc1nc(NCc2ccccc2)nc2ccsc12 | nt | nt | 74.1 | nt | i | 95.2
Cc1ccc(S(=O)(=O)N2CC3C(=O)C[C@@H](c4ccccc4)N(S(=O)(=O)c4ccc(CCCOCCOCCNC(=O)OC(C)(C)C)cc4)C3CC2c2ccccc2)cc1 (stereo partly specified) | nt | nt | i | nt | i | nt
CCN(CC)c1ccc(N=Cc2ccc(N(CC)CC)cc2O)cc1 | i | i | 77 | i | i | i
CCCNc1c(NS(=O)(=O)c2ccc(C)c(C)c2)c(=O)oc2ccccc12 | i | i | i | i | i | nt
CCc1ccc2c(c1)NC(=O)C2(C)Cc1ccccc1OC (stereo unspecified) | nt | nt | i | nt | i | nt
CCCCOCCCNC(=S)Nc1ccc(S(=O)(=O)N2CCOCC2)cc1 | i | i | i | i | i | nt
O=C(Nc1ccccc1N1CCCC1)c1cc(Cl)ccc1Cl | i | i | i | i | i | nt
N#Cc1cc(NC(=O)c2ccc(Cl)cc2)ccc1Sc1ccccc1 | nt | nt | 73.1 | nt | i | 96.3
COCCOc1cc(Nc2nnc(C(F)(F)F)s2)c(Cl)cc1Cl | i | i | 80 | i | i | 90
CC(=O)N1CCN(C(=S)c2ccc([N+](=O)[O-])cc2)CC1 | i | i | 119.1 | i | i | i | MPTP abs DR=i;MPTP cs DR=i
CC1(C(=O)NS(=O)(=O)c2cccc(C#N)c2)CCN1C(=O)c1cccc2ccccc12 (stereo unspecified) | nt | nt | i | nt | i | nt
C=CC[n+]1c(-c2ccc(OCC)cc2)csc1NNC(=O)Nc1ccccc1 | i | i | 65.8 | i | i | 78.7
CN(C)CCOc1nc(-c2ccccc2)nc2c1oc1ccccc12 | i | i | 74.9 | i | i | i
C[C@H](CO)N1C[C@H](C)[C@@H](CN(C)C(=O)c2ccc3c(c2)OCO3)Oc2cc(/C=C/c3ccccc3)ccc2S1(=O)=O | nt | nt | i | nt | i | nt
Cc1noc(-c2ccc(C(F)(F)F)cc2)c1NC(=O)Nc1ccc(Cl)cc1 | 30.1 | i | 75.3 | i | i | 71.6
COc1ccc(S(=O)(=O)NCc2cccnc2)cc1NC(=O)c1ccccc1C | i | nt | i | nt | i | nt
CC(C)C[C@@H]1O[C@H](CCc2ccccc2)CC2=C1C(=O)OC(C)(C)O2 | nt | nt | i | nt | i | nt
CC(Cc1cccs1)NC(=O)Nc1cccc(Cl)c1 (stereo unspecified) | i | i | 87.3 | i | i | 86.2
O=C(CCc1ccccc1)NC(NC(=S)Nc1ccc(Cl)cc1)C(Cl)(Cl)Cl (stereo unspecified) | 26.9 | i | 93.9 | i | i | 82.4
S=C(Nc1ccc(Cl)cc1)NC1CCCCC1 | i | i | 81.8 | i | i | 92.6
CCCCC(c1nc2ccccc2[nH]1)n1c(-c2ccccc2)nc2ccccc21 (stereo unspecified) | nt | nt | i | nt | i | nt
Cc1ccccc1-c1nn(-c2ccc(F)cc2F)cc1CNCCCN(C)C | i | i | 86.6 | i | i | i
O=C(CNc1cccc(S(=O)(=O)N2CCCC2)c1)Nc1ccc(C(F)(F)F)cc1 | i | i | 51.8 | i | i | 85.2
SMILES | GRIN3A LBD mod | procasp3 activ | MPTP inh | procasp7 counter | aDG glyco act | MPTP counter | others
O=c1[nH]cc(S(=O)(=O)N2CCN(c3ccc(F)cc3)CC2)c(=O)[nH]1 | nt | nt | i | nt | i | nt
O=C(CCNC(=O)c1ccccc1Cl)Nc1ccc(S(=O)(=O)N2CCOCC2)cc1 | nt | nt | i | nt | i | nt
O=C(Nc1ccc(Cl)cc1)OCc1ccccn1 | 21.6 | i | 90.8 | i | i | 85.0
CC(Cc1cccs1)NC(=S)Nc1ccc(Cl)cc1 (stereo unspecified) | i | i | 83.3 | i | i | 94.9
Cc1ccc2nc(/C(C#N)=C\c3ccc(Oc4ccc([N+](=O)[O-])cn4)cc3)[nH]c2c1 | 12 | i | 65 | i | i | i | MPTP abs DR=i;MPTP cs DR=10
CCOC(=O)C1C(c2ccc(O)c(OC)c2)NC(=S)NC1(O)C(F)(F)F (stereo unspecified) | i | i | i | i | i | nt
CC(=O)NC1CC2CCCC(C1)N2C(=O)Nc1cccc(C(C)=O)c1 (stereo unspecified) | i | nt | i | nt | i | nt
O=C(c1cc(C2CC2)nc2ccc(Br)cc12)N1N=C(C(F)F)CC1(O)C(F)F (stereo unspecified) | i | i | 75.3 | i | i | 84.2
CCn1nc(C)c(CNC(=O)c2cc(COc3ccc(F)cc3Cl)on2)c1C | i | i | 52.6 | i | i | 36.3
OCCN1CCN(CC(O)COc2ccc(C34CC5CC(CC(C5)C3)C4)cc2)CC1 (stereo unspecified) | i | i | 91.0 | i | i | i | MPTP abs DR=4.13;MPTP cs DR=55.2
O=C(NCCc1ccccc1)c1ccc(-c2ccc(F)c(F)c2)c2ccoc12 | nt | nt | i | nt | i | nt
CN(C)S(=O)(=O)c1ccc(Nc2nc(C3CC3)nc3c2nnn3Cc2ccccc2Cl)cc1 | i | i | 62.2 | i | i | 28.9
NS(=O)(=O)c1cccc(NS(=O)(=O)c2ccc(/C=C/C(=O)OCC(=O)c3ccccc3)cc2)c1 | i | i | 59.8 | i | i | 26.8
Clc1ccccc1/C=N/N1CCN(Cc2ccccc2)CC1 | i | i | i | i | i | nt
Cc1c(C(C)C)c(=O)n(-c2ccc(S(=O)(=O)NCc3ccccc3)cc2)n1C | i | i | 96.0 | i | 8.4 | 82.6
O=C(O)c1ccc(NC(=O)c2cn(-c3ccccc3)nc2-c2cccc(Cl)c2)cc1 | i | i | i | i | i | nt
CCOC(=O)c1sc(NC(=O)c2cccs2)cc1C | i | i | i | i | i | nt
COc1ccc(S(=O)(=O)Nc2ccccc2-c2nnn(CC(=O)Nc3ccccc3OC)n2)cc1 | i | i | i | i | i | nt
O=C1C=C(c2ccc(C(=O)O)cc2)C[C@@H](c2ccc3c(c2)OCO3)C1 | i | i | i | i | i | nt
COC(=O)c1ccc(COc2cccc3c2OC(C)(C)C3)cc1 | i | i | i | i | i | nt
COC(=O)[C@]1(Cc2ccccc2)N[C@H](c2ccc(-c3ccc(F)cc3)cc2)[C@@H]2C(=O)N(C)C(=O)[C@@H]21 | i | i | i | i | i | nt
Cc1cc(Cl)n2c(nc3cc(F)c(F)cc32)c1C#N | i | nt | 95 | nt | i | 91
CCCc1nc2c(Cl)cc(C(F)(F)F)cn2c1Cc1ccc(OC)cc1C | nt | nt | i | nt | i | nt
